Experimental data collected from several papers.
Protocols differ between the studies behind these lines.
CDK2 with cyclin A2: Cyclin-dependent kinase 2, with cyclin A2 (CDK2, Homo sapiens, UniProt P24941)
ST14: Suppressor of tumorigenicity 14 protein (ST14, Homo sapiens, UniProt Q9Y5Y6)
Oprd1: Delta-type opioid receptor (Oprd1, Rattus norvegicus, UniProt P33533)

CNC(=O)c1cc(Oc2ccc(NC(=O)Nc3ccc(Cl)c(C(F)(F)F)c3)cc2)ccn1 — inhibition (CDK2 with cyclin A2; enzyme activity, inhibitor; 10 nM): 36.7%
N=C(N)NCCC[C@H](NC(=O)[C@H](Cc1cccc2ccccc12)NC(=O)[C@H](Cc1cscn1)NC(=O)CCc1ccccc1)C(=O)c1nc2ccccc2s1 — remaining activity (ST14; enzyme activity, inhibitor; 0.1 µM): 6%
CC(=O)Nc1c(N)nc(SCC(=O)NN)[nH]c1=O — inhibition (CDK2 with cyclin A2; enzyme activity, inhibitor; 0.1 µM): 41.2%
C[C@H]1c2nc3ccccc3c(-c3ccccc3)c2[C@H]2C[C@@H]1N(Cc1ccccc1)C[C@]2(C)O — inhibition (Oprd1; ligand displacement, radioligand; 1 µM): 0%
Cc1cc([C@@H](C)Nc2ccccc2C(=O)O)c2nc(N3CCC(F)(F)CC3)c(C#N)c(=O)n2c1 — remaining binding (Serine/threonine-protein kinase pim-1 (PIM1, Homo sapiens, UniProt P11309); binding, competition with immobilised ligand; 1 µM): 100%
COc1cc(-c2cncc3c2CN(C)Cc2cc(N4CCNCC4)ccc2-3)cc(OC)c1OC — remaining activity (Cyclin-dependent kinase 2, with cyclin E (CDK2, Homo sapiens, UniProt P24941); enzyme activity, inhibitor; 1 µM): 107%
N=C(N)NCCC[C@H](NC(=O)[C@@H](NC(=O)[C@H](Cc1cscn1)NC(=O)CCc1ccccc1)C1CC1)C(=O)c1nc2ccccc2s1 — remaining activity (ST14; enzyme activity, inhibitor; 0.1 µM): 90%
C=CC(=O)N1CCC(COCC(=O)N2CCN(c3nc(-c4cnc(N)nc4C(F)F)nc(N4CCOC[C@@H]4C)n3)CC2)CC1 — remaining binding (Mitogen-activated protein kinase 6 (MAPK6, Homo sapiens, UniProt Q16659); binding, competition with immobilised ligand; 1 µM): 100%
CC(C)(C)C[C@H](NC(=O)[C@H](Cc1cscn1)NC(=O)CCc1ccccc1)C(=O)N[C@@H](CCCNC(=N)N)C(=O)c1nc2ccccc2s1 — remaining activity (ST14; enzyme activity, inhibitor; 0.1 µM): 34%
CC(C)Oc1ccc(S(=O)(=O)c2ccc(Oc3cc(OCC(N)=O)c(C(=O)C(Cl)Cl)cc3[N+](=O)[O-])cc2)cc1 — inhibition ([Pyruvate dehydrogenase (acetyl-transferring)] kinase isozyme 4, mitochondrial (PDK4, Homo sapiens, UniProt Q16654); enzyme activity, inhibitor, ATP luminescence; 10 µM): 31.5%
CC(C)C(C)(NC(=O)[C@H](Cc1cscn1)NC(=O)CCc1ccccc1)C(=O)N[C@@H](CCCNC(=N)N)C(=O)c1nc2ccccc2s1 (stereo partly drawn) — remaining activity (ST14; enzyme activity, inhibitor; 0.1 µM): 83%
CC(=O)Nc1c(N)nc(SCC(=O)N/N=C/c2ccc([N+](=O)[O-])cc2)[nH]c1=O — inhibition (CDK2 with cyclin A2; enzyme activity, inhibitor; 5 nM): 8.37%
COc1ccc(CN2C[C@](C)(O)[C@@H]3C[C@H]2[C@@H](C)c2nc4ccccc4c(-c4ccccc4)c23)cc1 — inhibition (Oprd1; ligand displacement, radioligand; 1 µM): 0%
N=C(N)NCCC[C@H](NC(=O)[C@H](Cc1ccc(C(=O)c2ccccc2)cc1)NC(=O)[C@H](Cc1cscn1)NC(=O)CCc1ccccc1)C(=O)c1nc2ccccc2s1 — remaining activity (ST14; enzyme activity, inhibitor; 0.1 µM): 89%
O=C(COP(=O)(O)O)[C@@H](O)[C@H](O)[C@H](O)COP(=O)(O)O — ΔTm (Glyceraldehyde-3-phosphate dehydrogenase (GAPDH, Homo sapiens, UniProt P04406); thermal stability; 5 mM, lysate): 5.9 °C
CC1([C@H](NC(=O)[C@H](Cc2cscn2)NC(=O)CCc2ccccc2)C(=O)N[C@@H](CCCNC(=N)N)C(=O)c2nc3ccccc3s2)CC1 — remaining activity (ST14; enzyme activity, inhibitor; 0.1 µM): 69%
Cc1cc(NC(=O)c2cccc(NC(=O)/C=C/CN(C)C)c2)ccc1Nc1nccc(-c2cccnc2)n1 — remaining binding (Mitogen-activated protein kinase 10 (MAPK10, Homo sapiens, UniProt P53779); binding, competition with immobilised ligand; 1 µM): 0%
CNc1ncc2c(/C=C/C(=O)N3CCC(OC)CC3)nn(Cc3cccc(C(F)(F)F)c3)c2n1 — remaining activity (CDK2 with cyclin A2; enzyme activity, inhibitor, radiometric; 1 µM): 100%
